In ChEMBL document CHEMBL2321669, “Discovery, biological evaluation, and structure-activity and -selectivity relationships of 6'-substituted (E)-2-(benzofuran-3(2H)-ylidene)-N-methylacetamides, a novel class of potent and selective monoamine oxidase inhibitors” (J Med Chem, 2013):

Columns and labels:
[1] = molecular target: T1, Amine oxidase [flavin-containing] A (Rattus norvegicus, UniProt P21396); assay: Inhibition of MAO-A in Sprague-Dawley rat brain mitochondrial suspension using kynuramine as substrate incubated for 5 mins prior to substrate addition measured for 5 mins by spectrophotometry
T1 sequence (P21396 whole entry): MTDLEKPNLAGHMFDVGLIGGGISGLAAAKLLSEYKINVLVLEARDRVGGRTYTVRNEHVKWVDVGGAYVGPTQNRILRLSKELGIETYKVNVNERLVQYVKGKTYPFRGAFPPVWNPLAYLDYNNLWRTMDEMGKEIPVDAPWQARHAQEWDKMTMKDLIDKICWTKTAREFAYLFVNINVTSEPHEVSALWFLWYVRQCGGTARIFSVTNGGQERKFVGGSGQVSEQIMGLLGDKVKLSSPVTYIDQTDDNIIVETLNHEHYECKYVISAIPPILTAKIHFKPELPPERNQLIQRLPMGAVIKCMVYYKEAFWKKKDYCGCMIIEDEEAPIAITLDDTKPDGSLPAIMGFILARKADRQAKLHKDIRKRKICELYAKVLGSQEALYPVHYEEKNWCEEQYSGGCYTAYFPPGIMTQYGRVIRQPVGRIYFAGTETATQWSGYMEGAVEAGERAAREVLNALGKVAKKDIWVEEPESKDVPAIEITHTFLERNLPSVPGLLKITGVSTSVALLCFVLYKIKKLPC

[2] = molecular target: T2, Amine oxidase [flavin-containing] B (Rattus norvegicus, UniProt P19643); assay: Inhibition of MAO-B in Sprague-Dawley rat brain mitochondrial suspension using kynuramine as substrate at 10 uM incubated for 5 mins prior to substrate addition measured for 5 mins by spectrophotometry
T2 sequence (P19643 whole entry): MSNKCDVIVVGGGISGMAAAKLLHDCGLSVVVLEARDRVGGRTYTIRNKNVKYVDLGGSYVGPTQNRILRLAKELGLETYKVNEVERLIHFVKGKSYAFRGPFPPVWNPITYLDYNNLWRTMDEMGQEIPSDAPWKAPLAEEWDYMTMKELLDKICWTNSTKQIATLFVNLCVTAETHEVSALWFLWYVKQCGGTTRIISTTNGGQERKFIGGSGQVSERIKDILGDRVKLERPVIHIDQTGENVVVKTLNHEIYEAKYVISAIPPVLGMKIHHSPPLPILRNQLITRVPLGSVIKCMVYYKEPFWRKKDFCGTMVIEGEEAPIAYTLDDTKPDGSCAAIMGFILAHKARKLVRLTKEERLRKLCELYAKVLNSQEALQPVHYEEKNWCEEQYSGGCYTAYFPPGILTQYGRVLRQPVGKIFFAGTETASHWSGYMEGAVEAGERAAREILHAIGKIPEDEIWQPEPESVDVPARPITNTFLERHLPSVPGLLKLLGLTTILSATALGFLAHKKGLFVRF
Method in brief: (§1)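 Crude brain mitochondria from male Sprague-Dawley rats (200–250 g), used at 1 mg/mL. Isoforms separated with clorgyline or (−)-L-deprenyl, both irreversible at 250 nM. 5 min preincubation with compound, final DMSO 5% (v/v). Kynuramine then added at 60 μM (KM), and 4-hydroxyquinoline formation was followed at 314 nm for 5 min. IC50 by nonlinear regression of inhibition vs −log concentration, or % inhibition at 10 or 20 μM. Mean of 2–3 independent experiments.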

[3] = molecular target: T1, Amine oxidase [flavin-containing] A; assay: Ratio of moclobemide IC50 to compound IC50 for Sprague-Dawley rat brain MAO-A
[4] = molecular target: T2, Amine oxidase [flavin-containing] B; assay: Inhibition of MAO-B in Sprague-Dawley rat brain mitochondrial suspension using kynuramine as substrate at 20 uM incubated for 5 mins prior to substrate addition measured for 5 mins by spectrophotometry; method in brief: as §1
[5] = molecular target: T2, Amine oxidase [flavin-containing] B; assay: Inhibition of MAO-B in Sprague-Dawley rat brain mitochondrial suspension using kynuramine as substrate incubated for 5 mins prior to substrate addition measured for 5 mins by spectrophotometry; method in brief: as §1
[6] = molecular target: T1, Amine oxidase [flavin-containing] A; assay: Inhibition of MAO-A in Sprague-Dawley rat brain mitochondrial suspension using kynuramine as substrate at 10 uM incubated for 5 mins prior to substrate addition measured for 5 mins by spectrophotometry
Method in brief: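 Male Sprague-Dawley rat brain (200–250 g) crude mitochondrial fraction, 1 mg/mL, stored at −40 °C in isotonic phosphate/KCl buffer pH 7.4. Selective irreversible inhibitors clorgyline and (−)-L-deprenyl (250 nM each) used to separate isoform activities. Test compound preincubated 5 min, final DMSO 5% (v/v). Kynuramine 90 μM (KM) added, 4-hydroxyquinoline formation read at 314 nm for 5 min. […] Mean of 2–3 independent experiments.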

| Compound | IC50 [1] [µM] | inhibition at 10 µM [2] [%] | further results |
| --- | --- | --- | --- |
| CNC(=O)/C=C1/COc2cc(OS(=O)(=O)c3ccc(C#N)cc3)ccc21 | 0.045 | – | inhibition at 20 µM [4]: 10% |
| CNC(=O)/C=C1/COc2cc(OS(=O)(=O)c3cccc(F)c3)ccc21 | 0.041 | – | inhibition at 20 µM [4]: 6% |
| CNC(=O)Cc1coc2cc(OCc3cccc(Cl)c3)ccc12 | 3.1 | – | IC50 [5]: 0.284 µM |
| O=C(NCCN1CCOCC1)c1ccc(Cl)cc1 [MOCLOBEMIDE] | – | 0 | – |
| CCNC(=O)Cc1coc2cc(OS(=O)(=O)c3cccc(Cl)c3)ccc12 | – | 0 | inhibition at 10 µM [6]: 31% |
| CC(C)NC(=O)/C=C1/COc2cc(OS(=O)(=O)c3cccc(Cl)c3)ccc21 | – | 1 | inhibition at 10 µM [6]: 14% |
| CNCc1cc(=O)oc2cc(OS(=O)(=O)c3cccc(Cl)c3)ccc12 | 5.3 | – | IC50 [5]: 1.7 µM |
| CNC(=O)/C=C1/COc2cc(OCc3cccc(Cl)c3)ccc21 | 0.427 | – | IC50 [5]: 0.036 µM |
| CNC(=O)Cc1cc(=O)oc2cc(OS(=O)(=O)c3cccc(Cl)c3)ccc12 | 0.111 | – | IC50 [5]: 8.3 µM |
| O=C1COc2cc(OS(=O)(=O)c3cccc(Cl)c3)ccc21 | – | 0 | inhibition at 10 µM [6]: 17% |
| CNC(=O)/C=C1/COc2cc(OS(=O)(=O)c3cccc(Cl)c3)ccc21 | 0.041 | 0 | – |
| CNC(=O)c1cc(=O)oc2cc(OS(=O)(=O)c3cccc(Cl)c3)ccc12 | – | 9 | inhibition at 10 µM [6]: 8% |
| CNC(=O)Cc1coc2cc(OS(=O)(=O)c3cccc(Cl)c3)ccc12 | 0.409 | 4 | – |
| NCc1cc(=O)oc2cc(OS(=O)(=O)c3cccc(Cl)c3)ccc12 | 0.997 | – | IC50 [5]: 3.3 µM |
| CCNC(=O)/C=C1/COc2cc(OS(=O)(=O)c3cccc(Cl)c3)ccc21 | 4.2 | 0 | – |

Continued, in another order:

| IC50 [1] [µM] | inhibition at 10 µM [2] [%] | Compound | further results |
| --- | --- | --- | --- |
| 0.007 | 0 | CNC(=O)/C=C1/COc2c1ccc(OS(=O)(=O)c1ccc(OC)cc1)c2C | Ratio IC50 [3]: 1000 |
| 0.0091 | 17 | CNC(=O)/C=C1/COc2cc(OS(=O)(=O)CCC(F)(F)F)ccc21 | – |
| 0.015 | 6 | CNC(=O)/C=C1/COc2c1ccc(OS(=O)(=O)c1ccc(C#N)cc1)c2C | – |
| 0.011 | 5 | CNC(=O)/C=C1/COc2c1ccc(OS(=O)(=O)CCC(F)(F)F)c2C | – |
| 0.012 | 6 | CNC(=O)/C=C1/COc2cc(OS(=O)(=O)c3ccc(Cl)cc3)ccc21 | – |
| 0.0098 | 5 | CNC(=O)/C=C1/COc2c1ccc(OS(=O)(=O)c1ccccc1)c2C | – |
| 0.019 | 0 | CNC(=O)/C=C1/COc2cc(OS(=O)(=O)c3ccc(S(C)(=O)=O)cc3)ccc21 | – |
| 0.011 | 0 | CNC(=O)/C=C1/COc2cc(OS(=O)(=O)c3ccc(OC)cc3)ccc21 | – |
| 0.024 | 2 | CNC(=O)/C=C1/COc2c1ccc(OS(=O)(=O)c1cccc(Cl)c1)c2C | – |
| 0.034 | 0 | CNC(=O)/C=C1/COc2cc(OS(=O)(=O)c3ccccc3)ccc21 | – |
| 0.019 | 0 | CNC(=O)/C=C1/COc2cc(OS(=O)(=O)c3cccc(C#N)c3)ccc21 | – |
| 0.029 | 0 | CNC(=O)/C=C1/COc2cc(OS(=O)(=O)c3ccc(C(C)=O)cc3)ccc21 | – |
| 0.016 | 6 | CNC(=O)/C=C1/COc2cc(OS(=O)(=O)c3ccc(Cl)s3)ccc21 | – |
| 0.037 | 13 | CNC(=O)/C=C1/COc2cc(OS(=O)(=O)c3ccc([N+](=O)[O-])cc3)ccc21 | – |
